# Source: PubChem
# Rtt109 Vps75 = inhibitors of C. albicans Rtt109/Vps75 HAT, primary screen, biochemical, ThioGlo CoA-SH fluorescence, plate reader; inhibition, % at 34.9 µM; purified Rtt109/Vps75, 4 h; AID 540336, 2011; actives 0.16% (n = 330,000);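 active = inhibition of at least 50% in every replicate; inconclusive = best replicate reaches 50% inhibition but some replicates fall short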
# Target sequence (Q5AAJ8 whole entry, looked up): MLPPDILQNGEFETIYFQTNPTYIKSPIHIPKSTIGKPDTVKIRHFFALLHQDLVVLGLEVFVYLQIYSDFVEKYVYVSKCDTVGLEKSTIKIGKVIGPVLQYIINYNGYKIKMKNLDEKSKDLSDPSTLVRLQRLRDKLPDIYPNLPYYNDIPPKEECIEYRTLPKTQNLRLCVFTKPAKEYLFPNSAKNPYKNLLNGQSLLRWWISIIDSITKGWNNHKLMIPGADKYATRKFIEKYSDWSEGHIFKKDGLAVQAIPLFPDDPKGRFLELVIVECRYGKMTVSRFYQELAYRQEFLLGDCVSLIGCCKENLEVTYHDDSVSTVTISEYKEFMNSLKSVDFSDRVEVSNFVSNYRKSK
# PfM18AAP inh = PfM18AAP inhibitors, malaria aminopeptidase, primary screen, biochemical, QFRET, recombinant enzyme | actives 1.2% (n = 290,000) | inhibition, % at 7.35 µM | AID 1822, 2009 | H-Glu-NHMec fluorogenic cleavage | M18 aspartyl aminopeptidase (Plasmodium falciparum 3D7);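 active = inhibition above the campaign mean inhibition over all tested compounds plus 3 SD, cut at about 28% in these data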
# ALR inh = inhibitors of human ALR sulfhydryl oxidase, primary screen, biochemical, H2O2 detection, HRP-luminol luminescence, single point; actives 3.8% (n = 290,000); FAD-linked sulfhydryl oxidase ALR (Homo sapiens), P55789; purified ALR, DTT oxidation; inhibition, % (concentration not given with the values);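 active = mean replicate inhibition above about 79%, with every replicate also reaching it, limit read from the data; inconclusive = only one of the two criteria met; inactive = mean below limit and not every replicate reaching it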
# Target sequence (P55789 whole entry, looked up): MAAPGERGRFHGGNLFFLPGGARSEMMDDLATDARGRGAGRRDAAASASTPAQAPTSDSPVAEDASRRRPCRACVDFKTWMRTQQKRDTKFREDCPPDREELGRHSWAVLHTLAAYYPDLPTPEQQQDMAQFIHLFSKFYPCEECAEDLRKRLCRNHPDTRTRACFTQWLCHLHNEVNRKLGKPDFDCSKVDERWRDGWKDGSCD
# FAS TE block = FAS thioesterase domain inhibitors, primary screen, biochemical, fluorescence intensity, uHTS. Fatty acid synthase (Homo sapiens), P49327. recombinant FAS-TE, OMFH fluorogenic substrate, fluorescence endpoint. inhibition, % at 15 µM. actives 0.67% (n = 360,000);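 active = compounds whose normalised, plate-corrected inhibition of enzyme fluorescence in the single-dose primary screen is 50% or more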
# HDAC3 inhib = HDAC3 deacetylase inhibitors, primary screen, biochemical, fluorescence, cell-free homogeneous; Histone deacetylase 3 (Homo sapiens), O15379; recombinant HDAC3, fluorogenic peptide/trypsin coupled; inhibition, % at 8.3 µM; actives 0.15% (n = 320,000); AID 2718, 2010; in the data active = inhibition above about 26%, passing the limit was not always enough; inconclusive = no clear call, values can overlap the other calls
# UCH37 inh = inhibitors of human UCH37 deubiquitinase, primary screen, biochemical, Ub-AMC cleavage, fluorescence. Ubiquitin carboxyl-terminal hydrolase isozyme L5 (Homo sapiens), Q9Y5K5. purified proteasome/UCH37. inhibition, % (test concentration not listed). actives 0.33% (n = 330,000). AID 588478, 2011;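 active = mean inhibition over replicate wells above about 20%, limit read from the data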
#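 Material: human UCH37 enzyme supplied as purified proteasome complex. Measure: % inhibition of Ub-AMC cleavage fluorescence. Medium: pH 7.4 Tris-HCl (50 mM) with ovalbumin, ATP-MgCl2, DTT. Times: 30 min preincubation with enzyme, 25 min cleavage at room temperature. Detection: AMC fluorescence intensity at 355/460 nm.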
# Hits are given with their value; - = inactive; ? = inconclusive; . = no result shown; ! = not active in a repeat. Hits are enriched below; roughly 4.6% of the tested compounds scored in any of these assays.
SMILES,Rtt109 Vps75,PfM18AAP inh,ALR inh,FAS TE block,HDAC3 inhib,UCH37 inh
O=[N+]([O-])c1cc2c(cc1CN1CCN(c3ccccc3F)CC1)OCO2,-,29,-,-,-,-
CC(=NNC(=O)c1c(Br)c(C)nn1C)c1cccc(NC(=O)c2ccccc2F)c1,.,.,.,.,.,-
CCN(CC)S(=O)(=O)c1cccc(-c2csc(C)n2)c1,-,-,97.3,-,-,-
CC(C)c1c(C(=O)NN=CC2CC=CCC2)nnn1-c1nonc1N (centres undefined),.,.,.,.,.,-
NNS(=O)(=O)c1ccc2c(c1)Cc1cc(S(=O)(=O)NN)ccc1-2,-,-,99,-,-,-
COc1cc(/C=C2\SC(=O)NC2=O)ccc1Oc1ccc([N+](=O)[O-])cn1,-,-,98,-,-,-
COc1cccc(-c2cc(N)nn2C(=O)Nc2ccc(Cl)cc2)c1,-,-,100,-,.,-
CCN(CCCNC(=O)c1[nH]c(C)c(C(C)=O)c1C)c1cccc(C)c1,-,-,99,-,-,-
NC(=O)NC(=O)COC(=O)CCCc1c[nH]c2ccccc12,-,-,?,-,-,-
CCOc1ccccc1C=NNC(=O)CNC(=O)c1cccs1,.,.,.,.,.,-
Nc1nc(-c2ccccc2Br)cs1,-,-,98,-,-,-
Cc1cc(/C=C2/C(=O)NN(c3ccccc3)C2=O)c(C)n1-c1ccc(O)cc1,-,-,-,-,-,-
Cc1ccc(S(=O)(=O)N2C[C@H]3[C@H]4C(=O)N(c5ccccc5)C(=O)[C@H]4CC(=O)[C@H]3[C@@H]2c2ccc(Cl)cc2)cc1,.,.,.,-,.,.
Cc1ccccc1Nc1nnc(SCC2CCCCO2)s1 (centres undefined),51.3,-,-,-,-,-
O=c1c(C=NOCc2ccc(Cl)cc2Cl)c[nH]n1-c1cccc(Cl)n1,.,.,.,.,.,-
C=CCN(C(=O)CSC1=NC(=O)CN1C(C)=O)c1nc(C)c(-c2ccccc2)s1,-,-,-,-,68,-
Cc1ccc(CN2CCN(N=Cc3ccco3)CC2)c(C)c1,.,.,.,.,.,-
CCOC(=O)c1c(N)sc(C(=O)N2CCCCCC2)c1C,-,-,83,-,-,-
COc1ccc(CCC(=O)NNC(=O)Nc2ccc(OC)c(OC)c2)cc1,-,-,-,-,-,-
CCOC(=O)c1sc(NC(=O)CSC(=S)N2CCN(C)CC2)nc1C,-,-,99,-,-,-
O=[N+]([O-])c1ccc2nc(-c3cccnc3)[nH]c2c1,-,-,-,-,-,-
COc1cc(C=NNc2ccc(Cl)c(C(=O)O)c2)ccc1OCC(=O)N1C(C)CCCC1C (centres undefined),.,.,.,.,.,-
O=C(O)c1cc(NN=Cc2ccc(OCc3ccccc3)cc2)ccc1Cl,.,.,.,.,.,-
Cc1cccc(NC2=C(NCCO)C(=O)c3ccccc3C2=O)c1,-,-,98.9,-,-,-
COc1cc(/C=C2\SC(=S)N(CC(=O)O)C2=O)ccc1OS(=O)(=O)c1ccc(C)cc1,-,.,89.4,-,-,-
SMILES,Rtt109 Vps75,PfM18AAP inh,ALR inh,FAS TE block,HDAC3 inhib,UCH37 inh
NC(=O)c1ccsc1NC(=O)COC(=O)Cc1cccc2ccccc12,?,-,97,-,-,-
O=C(CCc1ccccn1)N1CCCC(Nc2ccc(F)cc2)C1 (centres undefined),-,-,99,-,-,-
O=C(CCn1cnc(-c2ccccc2)c1-c1ccccc1)NN=Cc1ccc(O)cc1,.,.,.,.,.,-
CC(=O)c1ccc(-c2ccc(/C=C(/Sc3n[nH]c(C)n3)C(=O)O)o2)cc1,-,-,-,-,-,21
CC(OC(=O)c1cc(=O)c2ccccc2o1)C(=O)Nc1ccc(N(C)C)cc1 (centres undefined),-,.,.,-,.,-
O=C(NN=Cc1cccc([N+](=O)[O-])c1)c1ccncc1,.,.,.,.,.,-
CC1=NNC(=O)C1CC(=O)N/N=C/C(C)=C/c1ccccc1 (centres undefined),-,-,94.1,-,-,.
CCC(=O)N1CCc2cc(S(=O)(=O)CCC(=O)Nc3ccc(C(C)=O)cc3)ccc21,-,-,-,-,-,-
Cn1cccc1C1C(C#N)=C(N)OC2=C1C(=O)CCC2 (centres undefined),.,28,-,-,-,-
Cc1cc(C(=O)c2cccs2)c(N)s1,-,-,99,-,?,-
COC(=O)C(=NNc1ccccc1C)Sc1nnc(C(O)c2ccccc2)n1-c1ccccc1 (centres undefined),.,.,.,.,.,-
O=[N+]([O-])c1ccc(N/N=C2\CC3CC=CC23)cc1 (centres undefined),-,-,96,-,-,.
COc1ccc(NC(=O)CC2C(=O)N(c3ccc(Cl)cc3)C(=S)N2CCc2ccccn2)cc1 (centres undefined),-,-,98,-,-,-
Cc1cccc(-c2nc(CSCC(=O)N3CCN(Cc4ccc5c(c4)OCO5)CC3)c(C)o2)c1,-,-,98,-,-,-
O=C(CSc1nnc(-c2cccnc2)o1)Nc1ccc(F)cc1,.,.,.,-,.,.
C=CCc1cccc(/C=N/NC(=O)c2ccccc2OC)c1O,-,30,-,-,-,.
Brc1cc2c(cc1C=NNc1nc(N3CCCC3)nc(N3CCOCC3)n1)OCO2,.,.,.,.,.,-
O=C1SC(c2ccccc2)=C/C1=C\N1CCCCC1,-,-,95,-,-,-
Cn1cnnc1SCC(=O)Nc1ccc(N2CCCCC2)cc1,-,.,98.7,-,-,-
CCOc1ccccc1C=NNc1ccccc1[N+](=O)[O-],.,.,.,.,.,-
CCCN1C(=O)S/C(=C\c2ccc(N3CCOCC3)o2)C1=O,-,-,86,-,-,-
CCOC(=O)NN=Cc1sccc1C,.,.,.,.,.,-
